Source: article PMC9896170 (Xenobiotica; the fate of foreign compounds in biological …, 2022)

Columns and labels:
human CYP2A13 = target: T1, human CYP2A13 (Homo sapiens, UniProt Q16696); test: Oxidation of flavonoids by reconstituted purified CYP2A13, products by LC-MS/MS; assay type: in vitro ADME; conditions: LC-MS/MS product detection
T1 sequence (Q16696 1-494): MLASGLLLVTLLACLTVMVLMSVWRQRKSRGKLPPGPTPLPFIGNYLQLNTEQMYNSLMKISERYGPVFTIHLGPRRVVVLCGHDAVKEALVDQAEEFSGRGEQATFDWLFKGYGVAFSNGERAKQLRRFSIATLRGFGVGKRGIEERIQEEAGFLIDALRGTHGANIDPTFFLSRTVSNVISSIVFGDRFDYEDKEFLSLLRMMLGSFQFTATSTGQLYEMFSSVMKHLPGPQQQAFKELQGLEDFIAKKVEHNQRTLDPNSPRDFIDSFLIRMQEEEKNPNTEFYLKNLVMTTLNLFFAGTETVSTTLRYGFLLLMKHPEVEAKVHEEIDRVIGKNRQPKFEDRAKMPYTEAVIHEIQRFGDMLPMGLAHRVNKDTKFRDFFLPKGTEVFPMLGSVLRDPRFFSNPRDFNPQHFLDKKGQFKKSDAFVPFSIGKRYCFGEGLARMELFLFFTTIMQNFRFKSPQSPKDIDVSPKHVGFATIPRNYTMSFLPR
Outline: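 Reconstituted system of purified E. coli-expressed human CYP2A13 (50 pmol), NADPH-P450 reductase (100 pmol), cytochrome b5 (100 pmol) and DLPC (50 μg). Flavonoid at 60 μM, 1 min preincubation, then NADPH-generating system added; 37 °C, 20 min. Stopped with ice-cold CH3CN, spun, supernatant run on positive-ESI LC-MS/MS. Products were identified from fragment ion spectra; rates were quantified with available standards, three separate determinations.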

human CYP1B1 = target: T2, human CYP1B1 (Homo sapiens, UniProt Q16678); test: Oxidation of flavonoids by reconstituted purified CYP1B1, products by LC-MS/MS; assay type: in vitro ADME; conditions: LC-MS/MS product detection
T2 sequence (Q16678 1-543): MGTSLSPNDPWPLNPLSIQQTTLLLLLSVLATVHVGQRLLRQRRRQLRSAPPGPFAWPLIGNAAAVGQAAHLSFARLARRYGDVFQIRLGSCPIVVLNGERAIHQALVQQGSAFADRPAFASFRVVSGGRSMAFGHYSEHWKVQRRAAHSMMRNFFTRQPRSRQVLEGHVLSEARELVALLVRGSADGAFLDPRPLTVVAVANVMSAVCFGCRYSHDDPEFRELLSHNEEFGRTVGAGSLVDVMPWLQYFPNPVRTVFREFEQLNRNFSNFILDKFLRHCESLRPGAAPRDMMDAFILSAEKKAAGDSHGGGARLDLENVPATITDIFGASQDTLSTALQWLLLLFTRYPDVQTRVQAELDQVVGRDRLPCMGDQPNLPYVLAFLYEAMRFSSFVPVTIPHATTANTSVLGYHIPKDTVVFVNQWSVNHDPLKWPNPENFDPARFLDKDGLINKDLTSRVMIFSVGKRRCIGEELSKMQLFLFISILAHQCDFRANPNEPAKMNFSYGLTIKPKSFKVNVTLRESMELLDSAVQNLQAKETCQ

**Q.** For `COc1ccc(-c2cc(=O)c3c(O)cc(O)cc3o2)cc1OC` [3′4′diMe57diOHF, 3′,4′-dimethoxy-5,7-dihydroxyflavone], which “Extent of oxidation by CYP2A13 (in words)” value (human CYP2A13) is on record?
**A.** The value was “only small amounts of products”.

**Q.** And the “Extent of oxidation by CYP1B1 (in words)” value (human CYP1B1)?
**A.** Its value is “only small amounts of products”.

**Q.** Which “Extent of oxidation by CYP1B1 (in words)” value (human CYP1B1) does the source give for `COc1ccc(-c2cc(=O)c3ccccc3o2)cc1OC` [3′4′diMeF, 3′,4′-Dimethoxyflavone] here?
**A.** The value was “good substrate”.
